# Compounds with a hit are over-represented: about 3% of the library has one in this group of screens.
# SENP6 inh: SENP6 protease inhibitors, primary screen, biochemical, luminescence, uHTS; Sentrin-specific protease 6 (Homo sapiens), Q9GZR1; Recombinant SENP6 catalytic domain, aminoluciferin luminescence; inhibition, % at 10 µM; 330,000 tested, 1.8% active;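 active means inhibition above about 50% at the single tested dose, limit read from the data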;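 further: plate controls were DMSO wells with enzyme for no effect and DMSO wells lacking enzyme for full effect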
# SENP8 block-1: SENP8 protease inhibitors, primary screen, biochemical, luminescence; purified SENP8, Z-RLRGG-aminoluciferin cleavage; 330,000 tested, 1.2% active; AID 2540, 2010; inhibition, % at 10 µM; Sentrin-specific protease 8 (Homo sapiens), Q96LD8; in the data active means inhibition above about 50%
# SENP7 inh: SENP7 protease inhibitors, primary screen, biochemical, luminescence, uHTS; Sentrin-specific protease 7 (Homo sapiens), Q9BQF6; recombinant SENP7, Z-RLRGG-aminoluciferin luminescence, 40 min; inhibition, % at 5 µM; 330,000 tested, 1.5% active; AID 434973, 2010;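 active means inhibition above about 50% at the single test dose, limit read from the data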;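 further: plate controls were DMSO with enzyme for no effect and no enzyme buffer wells for full effect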
# Target sequence (Q9BQF6 706-1050 limits assumed): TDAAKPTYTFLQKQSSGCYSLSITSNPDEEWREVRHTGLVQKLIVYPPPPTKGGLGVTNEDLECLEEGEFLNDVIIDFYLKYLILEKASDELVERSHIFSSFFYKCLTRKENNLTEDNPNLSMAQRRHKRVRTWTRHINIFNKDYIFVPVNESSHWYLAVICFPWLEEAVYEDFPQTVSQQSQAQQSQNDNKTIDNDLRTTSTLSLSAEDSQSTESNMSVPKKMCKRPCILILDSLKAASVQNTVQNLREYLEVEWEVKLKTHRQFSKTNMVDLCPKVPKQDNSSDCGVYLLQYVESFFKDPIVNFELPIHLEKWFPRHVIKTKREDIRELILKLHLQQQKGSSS
# SENP8 block-2: human SENP8 protease inhibitors, primary screen, biochemical, fluorescence, Nedd8 protein substrate, uHTS. inhibition, % at 20 µM. recombinant SENP8. AID 602440, 2012. 360,000 tested, 0.64% active. Sentrin-specific protease 8 (Homo sapiens), Q96LD8; in the data active means inhibition mostly above about 40%, no sharp cut-off; inactive means mostly below about 27%
# UBC13 polyUb: UBC13 polyubiquitin chain formation inhibitors, primary screen, biochemical, TR-FRET, uHTS; Ubiquitin-conjugating enzyme E2 N (Homo sapiens), P61088; inhibition, % at 20 µM; 330,000 tested, 0.47% active; AID 485273, 2010; in the data active means inhibition above about 45%, passing the limit was not always enough
# Apaf1 inhib: inhibitors of human Apaf-1 apoptosome, primary screen, biochemical, DEVD-Rh110 fluorescence, uHTS; inhibition, % at 20 µM; reconstituted apoptosome caspase-3 activity; Apoptotic protease-activating factor 1 (Homo sapiens), O14727; AID 489030, 2010; 330,000 tested, 0.71% active; active means inhibition of at least 40% at 20 µM;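 further: plate controls were DMSO wells for no effect and DEVD-CHO caspase inhibitor wells for full effect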
#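 Medium: Hepes buffer, pH 7.5 / System: biochemical Apaf-1 apoptosome reconstitution / Measured by: Rh110 fluorescence, excitation 480 nm, emission 540 nm / Times: compound with Apaf-1, dATP, procaspase-3 30 min, then 50 min reaction, room temperature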
# Casp3 UBC13 ctr: CASP3 inhibitor validation, counterassay for project on UBE2N polyubiquitination blockers, biochemical, one dose; shares compounds with UBC13 polyUb; Recombinant caspase-3, Caspase-Glo 3/7 luminescence, 60 min; inhibition, % at 20 µM; 1,400 tested, 4% active;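 active means mean inhibition across replicates above about 26%, limit read from the data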;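 further: plate controls were DMSO with caspase-3 for no effect and DMSO wells lacking enzyme for full effect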
# Target sequence (P42574 whole entry, looked up): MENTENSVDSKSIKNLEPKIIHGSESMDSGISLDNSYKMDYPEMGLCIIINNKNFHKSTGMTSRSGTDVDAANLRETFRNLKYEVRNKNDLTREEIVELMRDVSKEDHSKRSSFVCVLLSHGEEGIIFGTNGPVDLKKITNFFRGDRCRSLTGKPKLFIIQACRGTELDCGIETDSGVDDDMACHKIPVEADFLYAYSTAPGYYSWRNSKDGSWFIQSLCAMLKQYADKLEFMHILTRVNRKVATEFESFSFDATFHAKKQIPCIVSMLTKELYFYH
# UBC13 confirm: UBC13 polyubiquitination inhibitors, single-point retest, confirmation, biochemical, TR-FRET, single concentration. shares compounds with UBC13 polyUb. 1,400 tested, 68% active. AID 488859, 2010. inhibition, % at 10 µM; in the data active means inhibition above about 45%
# Apaf-1 inh conf2: Apaf-1 inhibitors, single-dose retest, confirmation, biochemical, fluorescence, DEVD-Rh110, 20 µM; shares compounds with Apaf1 inhib; reconstituted apoptosome, caspase-3 DEVD-Rh110 fluorescence; inhibition, % at 20 µM; 1,800 tested, 25% active;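 active means mean inhibition of at least 40% at 20 µM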;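 further: plate controls were DMSO wells for no effect and DEVD-CHO caspase inhibitor control wells for full effect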
# Rh110 interf inh: Rh110 fluorescence interference by putative Apaf-1 inhibitors, confirmation, artefact control for Apaf-1 inhibitor project, biochemical, 20 µM. shares compounds with Apaf1 inhib. AID 504615, 2011. 1,800 tested, under 10 active. activation (fluorescence interference), % at 20 µM. quenched caspase reaction;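 active means signal rise of 40% or more at 20 µM, treated as a fluorescence artifact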
# Apaf1 inh interf: fluorescence interference of Apaf-1 inhibitor hits, dose response, artefact control for Apaf-1 inhibitor project | shares compounds with Apaf1 inhib | fluorescence interference counterscreen, Apaf-1 assay format | IC50, µM | 460 tested, under 10 active; call rule not given here
# Numbers without * were called inactive; / = no result shown.
SMILES,SENP6 inh,SENP8 block-1,SENP7 inh,SENP8 block-2,UBC13 polyUb,Apaf1 inhib,Casp3 UBC13 ctr,UBC13 confirm,Apaf-1 inh conf2,Rh110 interf inh,Apaf1 inh interf
CC(=O)NC(c1ccccc1)c1nc(-c2ccc3ccccc3c2)cs1 (centres undefined),/,/,/,20,/,/,/,/,/,/,/
C[C@@H]1CN([C@@H](C)CO)C(=O)c2cc(Br)cnc2O[C@H]1CN(C)Cc1ccccc1C(=O)O,/,/,/,3,/,/,/,/,/,/,/
Cc1cc(N)c2cc(NC(=O)/C=C/c3ccccc3Cl)ccc2n1,-13,8,-2,-11,117*,64*,-1,129*,77*,-3,>100
COc1cc([N+](=O)[O-])cc(/C=C2/SC(=S)N(Cc3ccccc3)C2=O)c1O,/,/,/,37,/,/,/,/,/,/,/
CC(C)n1cnc2c(N(C)c3ccccc3)nc(N(CCN(C)C)Cc3ccccc3)nc21,-2,-14,-14,-11,57*,44*,-4,38,20,12,/
CC(O)(c1ccccc1)c1nc(-c2ccncc2)cs1 (centres undefined),/,/,/,0,/,/,/,/,/,/,/
CCCCn1nnnc1C(c1cc2ccccc2o1)N(C)Cc1ccccc1 (centres undefined),/,/,/,10,/,/,/,/,/,/,/
C#CCOCCOCCOCCNc1nc(N2CCN(C(=O)CCCCCCCCCCNC(=O)Cn3cc(CCCCCN)nn3)CC2)nc(N2CCN(C(=O)CCCCCCCCCCNC(=O)[C@@H]([C@H](C)O)n3cc(C)nn3)CC2)n1,-15,-7,14,3,116*,49*,0,118*,40*,18,>100
C[C@@H](CN1C2=NC[C@H](Cc3ccccc3)N2C[C@H]1Cc1ccc(O)cc1)NC(=O)CCC1CCCCC1,-8,-13,-7,15,66*,41*,0,41,12,9,/
CCc1ccc(N2CC(C(=O)N3CCN(S(=O)(=O)c4cccc(F)c4)CC3)CC2=O)cc1 (centres undefined),/,/,/,8,/,/,/,/,/,/,/
COc1ccc(CC(=O)N(C)CC(=O)Nc2ccccc2Cl)cc1S(=O)(=O)N1CCOCC1,-4,-3,5,7,52*,59*,3,41,33,-4,/
COc1cc(C(=O)Nc2ccc3c(c2)OCCO3)ccc1OC(C)C,-13,-17,-7,13,6,1,/,/,/,/,/
Cc1ccc(C)c(C(Nc2ccccc2)c2ccc3ccc(C)nc3c2O)c1 (centres undefined),/,/,/,-13,/,/,/,/,/,/,/
C#CCOCCOCCOCCNc1nc(N2CCN(C(=O)[C@H]([C@@H](C)CC)n3cc([C@@H](N)Cc4ccc(O)cc4)nn3)CC2)nc(N2CCN(C(=O)[C@H](Cc3cc4ccccc4[nH]3)n3cc([C@@H](N)CC(C)C)nn3)CC2)n1,-21,-21,-14,-34,87*,63*,-4,61*,30,-3,/
C#CCOCCOCCOCCNc1nc(N2CCN(C(=O)[C@H]([C@@H](C)CC)n3cc([C@@H](N)CC(C)C)nn3)CC2)nc(N2CCN(C(=O)[C@H](Cc3cc4ccccc4[nH]3)n3cc([C@@H](N)Cc4ccc(O)cc4)nn3)CC2)n1,-23,-12,-2,/,74*,56*,2,66*,7,-1,/
CC(C)[C@@H]1CN=C(N)N1C[C@@H]1CCCN1C[C@H](C)N1C[C@@H](Cc2ccccc2)N(CCc2ccc(Cl)c(Cl)c2)C1=N,12,-6,-1,12,70*,54*,-2,46*,13,-1,/
COc1ccc(C(=O)Cn2c(NCCCO)nc3ccccc32)cc1,/,/,/,15,/,/,/,/,/,/,/
CCC[C@@H](CN1CCC[C@H]1CN1C(N)=NC[C@@H]1Cc1ccccc1)N1C[C@@H](Cc2ccccc2)N(CCc2ccc(Cl)c(Cl)c2)C1=N,-14,-9,-5,10,75*,78*,1,77*,30,-5,/
CCc1nc2c(OCCc3cccc(OC)c3)cccn2c1N(C=O)Cc1ccccc1,/,/,/,-21,/,/,/,/,/,/,/
CCCCC(=O)N(C)c1c(CC)nc2c(OCC=C(C)C)cccn12,/,/,/,32,/,/,/,/,/,/,/
CC[C@H](C)[C@@H]1NC(=O)c2cc([N+](=O)[O-])cc(F)c2NCCCC[C@@H](C(N)=O)NC(=O)[C@H](CCCCN)NC1=O,16,11,6,10,78*,-5,-1,62*,/,/,/
CCC[C@@H](CN1CCC[C@H]1CN1C(N)=NC[C@H]1CC(C)C)N1C[C@@H](Cc2ccccc2)N(CCCC2CCCC2)C1=N,12,-1,-4,12,77*,59*,-1,83*,15,9,/
Nc1ccn([C@@H]2O[C@H](C(=O)N[C@H]3c4ccccc4C[C@H]3O)[C@@H](O)[C@H]2O)c(=O)n1,/,/,/,26,/,/,/,/,/,/,/
CCN(CC)CCOC(=O)c1ccc(N/C=C(/C#N)c2nc(-c3ccc4c(c3)OCO4)cs2)cc1,-23,-5,5,-10,108*,60*,1,132*,63*,4,>100
CCCCCCCCCC[N+](C)(C)CC/C=C1/c2ccccc2Sc2ccc(Cl)cc21,-35,-9,0,17,107*,81*,-2,119*,88*,36,>100
Cc1cc(C(C)(C)CC(C)(C)C)ccc1OCCOCC[N+](C)(C)Cc1ccccc1,-26,-21,5,12,100*,86*,-2,105*,59*,15,>100
CN(Cc1ccc(Cl)c(Cl)c1)C(=O)c1cccc(S(=O)(=O)N2CCN(Cc3ccccc3)CC2)c1,-15,-15,-8,3,86*,72*,2,104*,49*,6,>100
